Laboratory results: ChEMBL document CHEMBL1123585, “Differential effects of N-terminal modifications on the biological potencies of growth hormone releasing factor analogues with varying chain lengths” (1987)

Assays:
[1] = biological target: T1, Growth hormone-releasing hormone receptor (Rattus norvegicus) (UniProt Q02644); test: Effect on growth hormone release(GRF) was determined in nembutal-anesthetized rat, at dose of 10 ug/100 g body weight.; assay type: functional
T1 sequence (whole entry): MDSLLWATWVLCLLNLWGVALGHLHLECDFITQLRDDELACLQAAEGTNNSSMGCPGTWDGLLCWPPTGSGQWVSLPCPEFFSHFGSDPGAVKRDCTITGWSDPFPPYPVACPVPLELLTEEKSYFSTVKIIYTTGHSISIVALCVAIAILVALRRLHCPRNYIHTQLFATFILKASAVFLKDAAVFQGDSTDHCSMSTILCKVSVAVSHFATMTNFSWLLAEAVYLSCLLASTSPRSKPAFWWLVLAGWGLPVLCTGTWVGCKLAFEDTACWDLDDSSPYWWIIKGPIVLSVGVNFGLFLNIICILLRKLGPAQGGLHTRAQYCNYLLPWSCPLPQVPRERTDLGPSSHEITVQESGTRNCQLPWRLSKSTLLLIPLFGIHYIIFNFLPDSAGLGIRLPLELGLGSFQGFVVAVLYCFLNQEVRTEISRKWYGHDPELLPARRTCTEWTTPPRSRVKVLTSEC
Method in brief: (§1)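 Male Charles River rats (175-275 g), anesthetized with sodium pentobarbital 6 mg/100 g body weight. Six to nine per group. Peptide or saline given subcutaneously in 0.5 mL, 30 min after anesthetic. Jugular vein blood taken 15 min post-injection. Plasma GH measured by radioimmunoassay and reported as ng/mL, mean ± SEM.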

[2] = test system: Rattus norvegicus; test: Effect on growth hormone release(GRF) was determined in nembutal-anesthetized rat, at dose of 4 ug/100 g body weight.; assay type: functional, organism-based; method in brief: as §1
[3] = biological target: T1, Growth hormone-releasing hormone receptor (Rattus norvegicus); test: In vitro rat pituitary cell growth hormone response was obtained; assay type: functional, cell-based; details: Pituitary gland cell
[4] = biological target: T1, Growth hormone-releasing hormone receptor (Rattus norvegicus); test: Tested for the potency of growth hormone (GRF) on subcutaneous administration in anesthetized male Charles River rats; assay type: functional, organism-based
Method in brief: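 Pentobarbital-anesthetized male rats (175-275 g), six to nine per group, received two subcutaneous doses of analogue or of reference GRF(1-29)NH2, in 0.5 mL, 30 min after anesthesia. Plasma GH measured by RIA 15 min later. Potency with 95% confidence limits calculated from a four-point assay design by the Pugsley method.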

[5] = test system: Rattus norvegicus; test: Effect on growth hormone release(GRF) was determined in nembutal-anesthetized rat, at dose of 200 ug/100 g body weight.; assay type: functional, organism-based; method in brief: as §1
[6] = test system: Rattus norvegicus; test: Effect on growth hormone release(GRF) was determined in nembutal-anesthetized rat, at dose of 80 ug/100 g body weight.; assay type: functional, organism-based; method in brief: as §1

Structure (SMILES)	Plasma GH release [1]	Plasma GH release [2]	Potency [3]	Potency [4]	Plasma GH release [5]	Plasma GH release [6]
CC[C@H](C)[C@H](NC(=O)[C@H](C)NC(=O)[C@@H](CC(=O)O)NC(=O)[C@H](C)NC(=O)[C@@H](N)Cc1ccc(O)cc1)C(=O)N[C@@H](Cc1ccccc1)C(=O)N[C@H](C(=O)N[C@H](CC(N)=O)C(=O)N[C@@H](CO)C(=O)N[C@@H](Cc1ccc(O)cc1)C(=O)N[C@@H](CCCN=C(N)N)C(=O)N[C@@H](CCCCN)C(=O)N[C@H](C(=O)N[C@@H](CC(C)C)C(=O)NCC(=O)N[C@@H](CCC(N)=O)C(=O)N[C@@H](CC(C)C)C(=O)N[C@@H](CO)C(=O)N[C@@H](C)C(=O)N[C@@H](CCCN=C(N)N)C(=O)N[C@@H](CCCCN)C(=O)N[C@@H](CC(C)C)C(=O)N[C@@H](CC(C)C)C(=O)N[C@@H](CCC(N)=O)C(=O)N[C@@H](CC(=O)O)C(=O)N[C@H](C(=O)N[C@@H](CC(C)C)C(N)=O)[C@@H](C)CC)C(C)C)[C@@H](C)O	2170 ng/mL	899 ng/mL	83%	199%	–	–
CC[C@H](C)[C@H](NC(=O)[C@H](C)NC(=O)[C@H](CC(=O)O)NC(=O)[C@@H](C)NC(=O)[C@@H](N)Cc1ccc(O)cc1)C(=O)N[C@@H](Cc1ccccc1)C(=O)N[C@H](C(=O)N[C@@H](CC(N)=O)C(=O)N[C@@H](CO)C(=O)N[C@@H](Cc1ccc(O)cc1)C(=O)N[C@@H](CCCN=C(N)N)C(=O)N[C@@H](CCCCN)C(=O)N[C@H](C(=O)N[C@@H](CC(C)C)C(=O)NCC(=O)N[C@@H](CCC(N)=O)C(=O)N[C@@H](CC(C)C)C(=O)N[C@@H](CO)C(=O)N[C@@H](C)C(=O)N[C@@H](CCCN=C(N)N)C(=O)N[C@@H](CCCCN)C(=O)N[C@@H](CC(C)C)C(=O)N[C@@H](CC(C)C)C(=O)N[C@@H](CCC(N)=O)C(=O)N[C@@H](CC(=O)O)C(=O)N[C@H](C(=O)N[C@@H](CC(C)C)C(N)=O)[C@@H](C)CC)C(C)C)[C@@H](C)O (stereo in doubt; 4)	–	–	0.0004%	7%	1500 ng/mL	742 ng/mL
